Data: paper PMC9037101 (RSC Advances, 2021)

What was measured:
[1] = type: in vivo, Sprague-Dawley (SD) rats; details: for AUC(0-inf) / AUC(0-t) / Cmax / Tmax / half-life: male, Sprague-Dawley, plasma, po, 15 mL kg^−1; for AUC(0-inf) / AUC(0-t) / Cmax / Tmax / half-life / absorption into blood (in words): rat; for absorption into blood (in words): oral administration of extract
[2] = Stability of the analytes in rat plasma QC samples; type: in vitro ADME; details: for Free-thaw stability: Measured concentration / Free-thaw stability: Accuracy: 3 free thaw cycles; for Free-thaw stability: Accuracy / Long-tern stability: Accuracy: relative error; for Long-tern stability: Accuracy / Long-tern stability: Measured concentration: −20 °C for 21 d; for Short-tern stability: Measured concentration: room temperature for 8 h
Procedure, shortened: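 Rat (SD male) plasma QC samples at low, medium and high levels, six replicates each. Storage conditions: 4 h at room temperature after preparation, 8 h at room temperature (short-term), 21 days at −20 °C (long-term), and three freeze (−20 °C)/thaw (room temperature) cycles over three consecutive days. Samples were methanol-precipitated with internal standard and measured by HPLC-MS/MS. Stability was reported as relative error.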

[3] = double-peak phenomenon, rat plasma, oral extract

Row | SMILES | AUC(0-inf) [1] [ng·h/mL] | Cmax [1] [ng/mL] | Tmax [1] [min] | half-life [1] [min] | absorption into blood (in words) [1] | Free-thaw stability: Measured concentration ([2]; high QC spiked concentration) [ng/mL] | Free-thaw stability: Measured concentration ([2]; low QC spiked concentration) [ng/mL] | Free-thaw stability: Measured concentration ([2]; medium QC spiked concentration) [ng/mL] | Free-thaw stability: Accuracy ([2]; high QC spiked concentration) [%] | Free-thaw stability: Accuracy ([2]; low QC spiked concentration) [%] | Free-thaw stability: Accuracy ([2]; medium QC spiked concentration) [%] | Long-tern stability: Accuracy ([2]; high QC spiked concentration) [%] | Long-tern stability: Accuracy ([2]; low QC spiked concentration) [%] | Long-tern stability: Accuracy ([2]; medium QC spiked concentration) [%] | Short-tern stability: Measured concentration ([2]; high QC spiked concentration) [ng/mL] | Short-tern stability: Measured concentration ([2]; low QC spiked concentration) [ng/mL] | Short-tern stability: Measured concentration ([2]; medium QC spiked concentration) [ng/mL] | Long-tern stability: Measured concentration ([2]; high QC spiked concentration) [ng/mL] | Long-tern stability: Measured concentration ([2]; low QC spiked concentration) [ng/mL] | Long-tern stability: Measured concentration ([2]; medium QC spiked concentration) [ng/mL] | other results
1 | COc1ccc(-c2cc(=O)c3c(O)cc(O)cc3o2)cc1 [Acacetin, acacetin] | 17.7 | 31.9 ± 17.6 | 10 | 96.87 ± 0.12 | rapidly absorbed | 108.48 ± 6.51 | 4.81 ± 0.22 | 26.99 ± 4.36 | 6.21 | 4.11 | 3.13 | 3.46 | 4.11 | 1.38 | 107.02 ± 3.38 | 4.69 ± 0.36 | 27.31 ± 5.34 | 105.68 ± 9.65 | 4.81 ± 0.27 | 26.53 ± 3.21 | AUC(0-t) [1]: 15.3 ng·h/mL
2 | C[C@@H]1O[C@@H](O[C@@H]2[C@@H](O)[C@H](OCCc3ccc(O)c(O)c3)O[C@H](CO)[C@H]2OC(=O)/C=C/c2ccc(O)c(O)c2)[C@H](O)[C@H](O)[C@H]1O [Acteoside, acteoside] | – | 650 ± 16.4 | 10 | 46.8 ± 0.35 | rapidly absorbed | 2132.91 ± 11.91 | 2.1 ± 0.14 | 544.87 ± 4.54 | 5.21 | 3.45 | 4.92 | 6.94 | 1.97 | 4.16 | 2150.14 ± 11.92 | 2.11 ± 0.13 | 548.82 ± 2.92 | 2167.98 ± 18.52 | 2.07 ± 0.12 | 540.92 ± 9.44 | –
3 | O=c1cc(-c2ccc(O)cc2)oc2cc(O)cc(O)c12 [Apigenin, apigenin] | – | 146 ± 14.9 | 180 | 298.5 ± 0.16 | absorbed very slowly | 494.36 ± 4.99 | 7.34 ± 0.32 | 124.68 ± 6.33 | 5.51 | 3.67 | 6.63 | 3.51 | 7.06 | 6.48 | 490.89 ± 7.31 | 7.17 ± 1.91 | 123.78 ± 2.47 | 484.98 ± 5.09 | 7.58 ± 0.51 | 124.51 ± 4.02 | time of first peak of the plasma concentration–time curve [1, 3]: 5 min; time of second peak of the plasma concentration–time curve [1, 3]: 180 min
4 | O=c1cc(-c2ccc(O)c(O)c2)oc2cc(O)cc(O)c12 [Luteolin, luteolin] | 35.4 | 77.4 ± 25.7 | 5 | 36.08 ± 0.24 | – | 258.35 ± 4.86 | 6.60 ± 0.18 | 66.03 ± 2.64 | 4.35 | 4.43 | 6.21 | 5.43 | 6.01 | 8.32 | 260.55 ± 0.49 | 6.76 ± 0.18 | 64.88 ± 0.92 | 261.02 ± 4.65 | 6.7 ± 0.76 | 67.34 ± 3.63 | –
5 | O=c1c(O)c(-c2ccc(O)c(O)c2)oc2cc(O)cc(O)c12 [Quercetin, quercetin] | 18.2 | 20.1 ± 24.9 | 5 | 46.03 ± 0.09 | rapidly absorbed | 67.46 ± 2.42 | 2.78 ± 0.89 | 17.48 ± 1.19 | 4.62 | 5.30 | 6.72 | 6.02 | 3.03 | 5.43 | 66.98 ± 7.47 | 2.80 ± 1.62 | 17.12 ± 1.22 | 68.36 ± 3.68 | 2.72 ± 0.32 | 17.27 ± 2.69 | AUC(0-t) [1]: 9.31 ng·h/mL
6 | C[C@@H]1O[C@@H](OC[C@H]2O[C@@H](Oc3c(-c4ccc(O)c(O)c4)oc4cc(O)cc(O)c4c3=O)[C@H](O)[C@@H](O)[C@@H]2O)[C@H](O)[C@H](O)[C@H]1O [Rutin] | – | 131 ± 18.3 | 5 | – | rapidly absorbed | 437.7 ± 10.02 | 6.2 ± 1.88 | 110.30 ± 8.24 | 4.58 | 2.48 | 7.54 | 2.55 | 4.30 | 4.68 | 426.82 ± 18.15 | 6.36 ± 6.81 | 108.48 ± 7.41 | 429.20 ± 19.79 | 6.31 ± 5.88 | 107.37 ± 9.98 | AUC(0-t) [1]: 50.7 ng·h/mL; AUC0–∞ (mean ± SD) ([1]; rat plasma, single oral administration of extract 15 mL kg^−1, n = 6): 3039.62 ± 54.07 ng/L/h
